Laboratory results published in ChEMBL document CHEMBL3877288, “Identification and biochemical characterization of DC07090 as a novel potent small molecule inhibitor against human enterovirus 71 3C protease by structure-based virtual screening” (Eur J Med Chem, 2016).
One block for each compound: values may come before it. Activity calls are given as the source filed them. The calls are words filed in the database; no cut-off is given here.

How the values were obtained:
[1] = Inhibition of recombinant N-terminal 6His-tagged EV71 3C protease expressed in Escherichia coli Rosetta using substrate Dabcyl-RTATVQGPSLDFE-Edans preincubated for 30 mins followed by substrate addition; set-up: species or system Enterovirus A71
Outline: (§1)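 Preincubated with compound in DMSO for 30 min at 30 °C. Ex 340/Em 500 nm; initial velocity over the first 600 s. Inhibition relative to DMSO control; mean of three experiments. IC50 from serial dilutions.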

Coxsackievirus = assay: Antiviral activity against Coxsackievirus A16 assessed as reduction in viral replication after 72 hrs by CellTiter-glo luminescent cell viability assay; assay type: functional; conditions: A16, 72 h
Outline: (§2)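 RD cells seeded at 1 × 10^4/mL in DMEM with 10% FBS and antibiotics, grown 24 h at 37 °C, 5% CO2. Virus (EV71 50 TCID50; CVA16 100 TCID50) mixed with serial compound dilutions, added to cells and held 72 h at 37 °C. Protection read by CellTiter-Glo luminescence. EC50 is the concentration cutting virus-induced cell death by 50% versus virus control. Triplicate, run at least twice.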

Enterovirus A71 [2] = assay: Inhibition of recombinant N-terminal 6His-tagged EV71 3C protease expressed in Escherichia coli Rosetta using substrate Dabcyl-RTATVQGPSLDFE-Edans at 50 uM after 30 mins by fluorescence assay; outline: as §1
Enterovirus A71 [3] = assay: Antiviral activity against EV71 infected in human RD cells assessed as reduction in viral plaque formation after 1 hr by crystal violet staining method; assay type: functional, cell-based; conditions: Enterovirus A
[4] = Cytotoxicity against African green monkey Vero cells after 48 hrs by MTT assay; assay type: toxicity, cell-based; conditions: chlorocebus sabaeus
Enterovirus A71 [5] = assay: Antiviral activity against EV71 assessed as reduction in viral replication after 72 hrs by CellTiter-glo luminescent cell viability assay; assay type: functional; conditions: Enterovirus A; outline: as §2
Enterovirus A71 [6] = assay: Antiviral activity against EV71 infected in African green monkey Vero cells after 48 hrs by plaque assay; assay type: functional, cell-based; conditions: Enterovirus A
Enterovirus A71 [7] = assay: Antiviral activity against EV71 infected in human RD cells assessed as protection against virus infection after 72 hrs by MTS assay; assay type: functional, cell-based; conditions: Enterovirus A
Enterovirus A71 [8] = assay: Antiviral activity against EV71 infected in human RD cells assessed as protection against virus-induced cytopathic effect after 48 hrs by MTS assay; assay type: functional, cell-based; conditions: Enterovirus A
[9] = (§3) Binding affinity to recombinant N-terminal 6His-tagged EV71 3C protease expressed in Escherichia coli Rosetta after 1 hr by intrinsic fluorescence quenching assay; set-up: species or system Enterovirus A71
Outline: (§4)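 Compound dilutions were mixed with 2 µM 3Cpro (wild type or mutants) for 1 h on ice, then held 5 min in the dark in a 1 cm quartz cell. Trp emission spectra recorded from 300 to 400 nm at 25 °C, with maximum at 340 nm. Kd derived from dose-dependent quenching.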

Enterovirus A71 [10] = assay: as §3; outline: as §4
[11] = Inhibition of EV71 3C protease F25W mutant using substrate Dabcyl-RTATVQGPSLDFE-Edans at 0.1 to 10 uM preincubated for 30 mins followed by substrate addition by fluorescence assay; set-up: species or system Enterovirus A71
[12] = Binding affinity to EV71 3C protease A144S mutant after 1 hr by intrinsic fluorescence quenching assay; set-up: species or system Enterovirus A71
Enterovirus A71 [13] = assay: Inhibition of EV71 3C protease F25A mutant using substrate Dabcyl-RTATVQGPSLDFE-Edans at 0.1 to 10 uM preincubated for 30 mins followed by substrate addition by fluorescence assay
[14] = Competitive inhibition of recombinant N-terminal 6His-tagged EV71 3C protease expressed in Escherichia coli Rosetta using substrate Dabcyl-RTATVQGPSLDFE-Edans by Dixon plot; set-up: species or system Enterovirus A71
Outline: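 Same fluorogenic 3Cpro activity assay (8 µM enzyme, 30 min preincubation at 30 °C, Ex 340/Em 500 nm, initial rates) run at inhibitor 0–20 µM and substrate 40–150 µM. Mechanism assigned from Lineweaver–Burk plots; Ki obtained from Dixon plots.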

[15] = Binding affinity to EV71 3C protease F25W mutant after 1 hr by intrinsic fluorescence quenching assay; set-up: species or system Enterovirus A71
[16] = Cytotoxicity against human RD cells after 48 hrs by CellTiter-glo luminescent cell viability assay; assay type: toxicity, cell-based
Outline: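 RD cells plated at 1 × 10^3 per well in DMEM with 10% FBS and antibiotics, cultured overnight at 37 °C, 5% CO2. Compound added at 0–200 µM (final) for 48 h at 37 °C. CellTiter-Glo luminescence read. Inhibition = 1 − RLU(treated)/RLU(cell control) × 100%. CC50 obtained by regression analysis.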

Enterovirus A71 [17] = assay: Ratio of IC50 for recombinant N-terminal 6His-tagged EV71 3C protease to IC50 for EV71 3C protease F25W mutant
[18] = Binding affinity to EV71 3C protease F25A mutant after 1 hr by intrinsic fluorescence quenching assay; set-up: species or system Enterovirus A71
Enterovirus A71 [19] = assay: Ratio of IC50 for recombinant N-terminal 6His-tagged EV71 3C protease to IC50 for EV71 3C protease A144S mutant
[20] = Inhibition of EV71 3C protease A144S mutant using substrate Dabcyl-RTATVQGPSLDFE-Edans preincubated for 30 mins followed by substrate addition by fluorescence assay; set-up: species or system Enterovirus A71
[21] = Binding affinity to recombinant N-terminal 6His-tagged EV71 3C protease expressed in Escherichia coli Rosetta by surface plasmon resonance assay; set-up: species or system Enterovirus A71
Outline: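 Compound concentrations in HBS-EP were injected at 30 µL/min for 60 s, with 120 s dissociation, on a Biacore 3000. Kd fitted with a 1:1 Langmuir model.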

IC50 [1]: 2.62 µM | inhibition (Enterovirus A71 [2]): 104%
SMILES: CCOC(=O)/C=C/[C@H](C[C@@H]1CCNC1=O)NC(=O)[C@@H](CC(=O)[C@@H](NC(=O)c1cc(C)on1)C(C)C)Cc1ccc(F)cc1 [RUPINTRIVIR]
EC50 (Coxsackievirus): 0.00565 µM

inhibition (Enterovirus A71 [2]): < 5%
SMILES: Cc1cccc(CNc2ccc(-c3nc4nc(C)ccc4o3)cc2F)n1

inhibition (Enterovirus A71 [2]): 19.2%
SMILES: Cc1ccc2oc(-c3ccc(NCc4ccccn4)cc3)nc2n1

inhibition (Enterovirus A71 [2]): 6.72%
SMILES: Cc1ccc2oc(-c3ccc(NCc4ccccn4)c(F)c3)nc2n1

IC50 [1]: 48 µM | inhibition (Enterovirus A71 [2]): 73.7%
SMILES: c1ccc(CNc2ccc(Cc3nc4ncccc4o3)cc2)nc1

inhibition (Enterovirus A71 [2]): 34.7%
SMILES: Cc1cccc(CNc2ccc(-c3nc4ncccc4o3)cc2Cl)n1

EC50 (Enterovirus A71 [3]): 84.5 µM
SMILES: O=c1c(O)c(-c2ccc(O)c(O)c2)oc2cc(O)ccc12 [FISETIN]

inhibition (Enterovirus A71 [2]): < 5%
SMILES: Cc1cccc(CNc2ccc(-c3nc4nc(C)ccc4o3)cc2)n1

inhibition (Enterovirus A71 [2]): 18.6%
SMILES: Cc1cccc(CNc2ccc(-c3nc4nc(C)ccc4o3)cc2Cl)n1

inhibition (Enterovirus A71 [2]): 6.65%
SMILES: Clc1cc(-c2nc3ncccc3o2)ccc1NCc1ccccn1

inhibition (Enterovirus A71 [2]): 19.2%
SMILES: Cc1cccc(CNc2ccc(-c3nc4ncccc4o3)cc2F)n1

inhibition (Enterovirus A71 [2]): 7.42%
SMILES: Cc1cccc(CNc2ccc(Cc3nc4nc(C)ccc4o3)cc2)n1

EC50 (Enterovirus A71 [6]): 670 nM
SMILES: C#C[C@@]1(O)[C@H](O)[C@@H](CO)O[C@H]1n1ccc2c(N)ncnc21
CC50 at 48 h [4]: 120 µM | EC50 (Enterovirus A71 [5]): 0.17 µM

IC50 [1]: 31.6 µM | inhibition (Enterovirus A71 [2]): 60%
SMILES: Cc1cccc(CNc2ccc(Cc3nc4ncccc4o3)cc2)n1

SMILES: COc1cc(-c2cc(=O)c3c(O)cc(OP(=O)(OC(C)C)OC(C)C)cc3o2)cc(OC)c1O
EC50 (Enterovirus A71 [7]): 9.06 µM

SMILES: O=c1cc(-c2ccc(O)c(O)c2)oc2cc(O[C@@H]3O[C@H](CO)[C@@H](O)[C@H](O)[C@H]3O)cc(O)c12 [GALUTEOLIN]
EC50 (Enterovirus A71 [8]): 430 µM

IC50 [1]: 40.1 µM | inhibition (Enterovirus A71 [2]): 68.1%
SMILES: Cc1cccc(CNc2ccc(-c3nc4ncccc4o3)cc2)n1

inhibition (Enterovirus A71 [2]): 6.96%
SMILES: Cc1ccc2oc(-c3ccc(NCc4ccccn4)c(Cl)c3)nc2n1

SMILES: O=c1cc(-c2ccccc2)oc2cc(O)cc(O)c12 [CHRYSIN]
EC50 (Enterovirus A71 [7]): 15.9 µM

EC50 (Enterovirus A71 [3]): 110 µM
SMILES: C[C@@H]1O[C@@H](OC[C@H]2O[C@@H](Oc3c(-c4ccc(O)c(O)c4)oc4cc(O)cc(O)c4c3=O)[C@H](O)[C@@H](O)[C@@H]2O)[C@H](O)[C@H](O)[C@H]1O [RUTIN]

inhibition (Enterovirus A71 [2]): 11.9%
SMILES: Cc1ccc2oc(Cc3ccc(NCc4ccccn4)cc3)nc2n1

SMILES: c1ccc(CNc2ccc(-c3nc4ncccc4o3)cc2)nc1
Kd [9]: 13.4 µM | Activity (Enterovirus A71 [10]): Dose-dependent effect | IC50 [11]: 2280 nM | Kd [12]: 6.37 µM | inhibition (Enterovirus A71 [13]): Active | Ki [14]: 23.3 µM | IC50 [1]: 21.7 µM | EC50 (Enterovirus A71 [5]): 22.1 µM | EC50 (Coxsackievirus): 27.8 µM | Kd [15]: 12.1 µM | inhibition (Enterovirus A71 [2]): 80.2% | CC50 at 48 h [16]: > 200 µM | Ratio IC50 (Enterovirus A71 [17]): 9.5 | Kd [18]: 25 µM | Ratio IC50 (Enterovirus A71 [19]): 2.2 | IC50 [20]: 9.73 µM | Kd [21]: 16.5 µM

inhibition (Enterovirus A71 [2]): < 5%
SMILES: Fc1cc(-c2nc3ncccc3o2)ccc1NCc1ccccn1
